In ChEMBL document CHEMBL1156162, “Investigating the anti-proliferative activity of styrylazanaphthalenes and azanaphthalenediones” (Bioorg Med Chem, 2010):

What was measured:
[1] = test system: SK-N-MC; assay: Cytotoxicity against human SK-N-MC cells after 72 hrs by MTT assay; assay type: functional, cell-based
Outline: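 SK-N-MC cells in MEM with 10% FBS, pyruvate, non-essential amino acids, glutamine, antibiotics and fungizone. Seeded 24 h before treatment, then 72 h with varying concentrations. MTT (5 mg/mL stock) added for 2 h at 37 °C, followed by lysis and OD at 570 nm. IC50 derived; triplicate wells, experiments repeated 3–7 times.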

[2] = test system: HCT-116; assay: Cytotoxicity against human HCT116 cells after 24 to 96 hrs by MTS assay; assay type: functional, cell-based
Outline: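 HCT116 cells grown as monolayers in DMEM with 12% FBS and antibiotics at 37 °C, 5% CO2. Seeded at 3.5×10³, 7×10³ or 9×10³ cells/well, cultured 18 h, then exposed to 0.58 or 46 µmol/L final for 24, 48 or 96 h at 37 °C. Medium replaced with phenol red-free DMEM, MTS added for 1 h, absorbance read at 490 nm.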

[3] = Lipophilicity, log K by RT-HPLC method; assay type: physicochemical
Outline: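 RP-HPLC on a C18 column (5 µm, 4.6 × 250 mm) with photodiode array detection, column at 30 °C and samples at 10 °C. Lipophilicity expressed as capacity factor k and calculated log k.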

[4] = test system: HCT-116; assay: Cytotoxicity against human HCT116 cells assessed as decrease in survival fraction of cells at 0.58 uM after 24 hrs by colonogenic assay; assay type: functional
Outline: (§1)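 HCT116 cells (8.5×10⁴ or 2.1×10⁵) were seeded in 35-mm dishes and held 18 h, then exposed to 0.58 or 46 µM in medium for 24 h or 96 h. Cells were trypsinised and re-seeded drug-free, then grown 9 days at 37 °C. Colonies were fixed in ethanol, stained with crystal violet, and those of ≥50 cells counted. Survival fraction was taken relative to untreated cells; means of 3 or 2 experiments.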

[5] = test system: HCT-116; assay: Cytotoxicity against human HCT116 cells assessed as decrease in survival fraction of cells at 46 uM after 24 hrs by colonogenic assay; assay type: functional; outline: as §1
[6] = test system: HCT-116; assay: Cytotoxicity against human HCT116 cells assessed as decrease in survival fraction of cells at 0.58 uM after 96 hrs by colonogenic assay; assay type: functional; outline: as §1
[7] = test system: HCT-116; assay: Cytotoxicity against human HCT116 cells assessed as decrease in survival fraction of cells at 46 uM after 96 hrs by colonogenic assay; assay type: functional; outline: as §1
[8] = test system: NIH3T3 (Mus musculus); assay: Cytotoxicity against mouse NIH/3T3 cells assessed as IC50
[9] = test system: NIH3T3 (Mus musculus); assay: as above; remark: listed apart in the source
[10] = Cytotoxicity against mouse NIH/3T3 cells assessed as viable cells after 72 hrs by MTT assay; assay type: cell-based; settings: NIH3T3, 72 h
[11] = test system: L1210; assay: Antiproliferative activity against mouse L1210 cells; assay type: functional, cell-based

| SMILES | IC50 [1] [µM] | IC50 [2] [µM] | log K [3] | other results |
| --- | --- | --- | --- | --- |
| COc1ccccc1/C=C/c1nc(Cl)c2ccccc2n1 | 0.58 | 9.4 | 1.365 | Activity [4]: 0.43; Activity [5]: 0.03; Activity [6]: 0; Activity [7]: 0; IC50 [8]: > 100 µM; IC50 [9]: > 100 µM |
| COc1ccc(/C=C/c2nc(Cl)c3ccccc3n2)cc1 | 4.34 |  | 1.134 | IC50 [8]: > 100 µM |
| COc1ccc(/C=C/c2nc3ccccc3c(=O)[nH]2)c(OC)c1 | > 6.25 |  | 1.198 |  |
| O=c1[nH]c(/C=C/c2ccc(O)c(O)c2O)nc2ccccc12 |  | > 46 | 0.551 |  |
| O=c1[nH]c(/C=C/c2ccc(Br)cc2)nc2ccc([N+](=O)[O-])cc12 | > 6.25 |  | 1.675 |  |
| Clc1nc(/C=C/c2ccccc2)nc2ccccc12 | 4.96 |  | 1.109 | IC50 [10]: 3.04 µM |
| COc1ccccc1/C=C/c1nc2ccccc2c(=O)[nH]1 | 2.88 | 1.58 | 1.151 | IC50 [10]: 1.17 µM |
| O=c1[nH]c(/C=C/c2ccc(Br)cc2)nc2ccccc12 | 2.85 |  | 1.593 |  |
| O=Cc1ccc(/C=C/c2nc3ccccc3c(=O)[nH]2)cc1 | > 6.25 |  | 1.035 |  |
| COc1cccc(/C=C/c2nc(Cl)c3ccccc3n2)c1 | 5.28 |  | 1.183 | IC50 [8]: > 100 µM |
| Cc1nc2ccccc2c(=O)n1C(N)=O | > 6.25 | > 600 | 0.553 |  |
| Cc1nc2ccc([N+](=O)[O-])cc2c(=O)n1C(N)=O | > 6.25 | > 92 | 0.958 |  |
| O=c1[nH]c(/C=C/c2ccccc2Br)nc2ccccc12 | > 6.25 | > 46 | 1.483 |  |
| COc1cccc(/C=C/c2nc3ccccc3c(=O)[nH]2)c1 | 5.13 |  | 1.184 |  |
| O=c1[nH]c(/C=C/c2cccc(Br)c2)nc2ccccc12 | > 6.25 |  | 1.59 |  |
| O=c1[nH]c(/C=C/c2cccc(Cl)c2)nc2ccccc12 | > 6.25 |  | 1.506 |  |
| COc1ccc(/C=C/c2nc3ccccc3c(=O)[nH]2)cc1 | > 6.25 | > 46 | 1.135 | IC50 [8]: > 100 µM |
| COc1ccc(/C=C/c2nc(Cl)c3ccccc3n2)c(OC)c1 | 1.75 | 23 | 1.195 | IC50 [8]: 34.1 µM |
| CC(=O)NC1=CC(=O)c2cnc(C)nc2C1=O |  | 17 | 0.017 | Activity [4]: 1.2; Activity [5]: 0; Activity [6]: 0.26; Activity [7]: 0 |
| CC(=O)C1=CC(=O)c2nc(C)ccc2C1=O |  | 10.9 |  | Activity [4]: 1.07; Activity [5]: 0.04; Activity [6]: 0.21; Activity [7]: 0 |
| Oc1cccc2ccc(/C=C/c3ccc(Cl)cc3)nc12 | 0.7 |  | 1.539 |  |
| COc1ccc2nc(/C=C/c3ccccc3)[nH]c(=O)c2c1 |  |  |  | IC50 [11]: 3.59 µM |
| O=c1[nH]c(/C=C/c2ccccc2)nc2ccccc12 | 1.39 | 2.53 | 1.115 | IC50 [10]: 2.4 µM |
| CC(=O)N(O)CCCCCNC(=O)CCC(=O)N(O)CCCCCNC(=O)CCC(=O)N(O)CCCCCN [DEFEROXAMINE] | 9.89 |  |  |  |
| COc1cccc2c1C(=O)c1c(O)c3c(c(O)c1C2=O)C[C@@](O)(C(=O)CO)C[C@@H]3O[C@H]1C[C@H](N)[C@H](O)[C@H](C)O1 [DOXORUBICIN] | 0.12 | 5.95 |  |  |
